Source: PubChem BioAssay (Broad Institute)
In the library only some 3.2% were active in any assay of this set; here they are far more common.
AF4-AF9 inh: inhibitors of AF4 peptide binding to AF9, primary screen, biochemical, AlphaScreen, biotin-AF4 peptide, FLAG-AF9, single point; Protein AF-9 (Homo sapiens), P42568; inhibition, % at 10 µM; actives 0.47% (n = 350,000);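 active means every replicate reaching a set inhibition limit, whatever the replicate mean, cut at about 25% in these data; inconclusive means mean inhibition reaches that limit but some replicates miss it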;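 further: 0% = plate neutral control median and 100% = total signal loss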
Target sequence (P42568 whole entry, looked up): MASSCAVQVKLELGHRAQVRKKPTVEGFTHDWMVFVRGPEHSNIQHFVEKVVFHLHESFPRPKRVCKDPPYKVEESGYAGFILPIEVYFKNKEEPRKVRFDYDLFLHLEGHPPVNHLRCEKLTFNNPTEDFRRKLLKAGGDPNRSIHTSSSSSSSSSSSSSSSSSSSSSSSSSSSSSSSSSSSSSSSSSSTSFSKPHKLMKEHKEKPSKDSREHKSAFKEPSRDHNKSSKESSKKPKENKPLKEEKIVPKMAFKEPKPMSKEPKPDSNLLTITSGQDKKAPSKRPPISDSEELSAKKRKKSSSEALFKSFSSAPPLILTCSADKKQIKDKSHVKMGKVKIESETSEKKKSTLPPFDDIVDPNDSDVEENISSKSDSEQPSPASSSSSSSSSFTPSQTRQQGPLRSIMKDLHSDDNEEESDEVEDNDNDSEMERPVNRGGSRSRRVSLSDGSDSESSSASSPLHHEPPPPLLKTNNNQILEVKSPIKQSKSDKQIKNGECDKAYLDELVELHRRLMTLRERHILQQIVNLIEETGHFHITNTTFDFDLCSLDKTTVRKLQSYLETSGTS
S100A4 MyoIIA: inhibitors of S100A4-myosin IIA peptide binding, primary screen, biochemical, fluorescence polarization, TAMRA-MyoIIA peptide; Protein S100-A4 (Homo sapiens), P26447; inhibition, % at 10.7 µM; actives 0.14% (n = 360,000); AID 652163, 2013;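 active means mean inhibition of at least 70% across replicates, with every replicate also reaching that level; inconclusive means mean inhibition reaches 70% but some replicates fall short; inactive means mean inhibition below 70%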
Target sequence (P26447 whole entry, looked up): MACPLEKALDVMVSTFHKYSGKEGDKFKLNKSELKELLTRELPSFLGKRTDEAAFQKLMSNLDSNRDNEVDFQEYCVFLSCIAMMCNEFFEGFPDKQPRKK
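Assay system: human S100A4 monomer with TAMRA-labelled myosin IIA peptide / Buffer or medium: Calcium-containing HEPES buffer, pH 7.2 / Reagent: TAMRA-labelled myosin IIA heavy-chain peptide probe, 5 nM / Compound: one dose per compound / Timing: polarization read 5 min after assay mix addition, stable 5–60 min / Benchmarks: neutral control DMSO, positive control TFP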
DENV2 CPE: inhibitors of DENV2 cytopathic effect, primary screen, cell-based, plate reader, single concentration; DENV2-infected cells, cytopathic effect rescue; CPE inhibition, % at 9.99 µM; actives 1.7% (n = 350,000); in the data active means CPE inhibition above about 20%, passing the limit was not always enough; inconclusive means no clear call, values can overlap the other calls; tested in BHK-21 cells;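 further: 0% = median of neutral control wells and 100% = median of positive control wells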
rRNA inh HTS: reduced GFP signal of wild-type E. coli, primary screen, bacterial rRNA inhibitor project, GFP/RFP fluorescence, OD600, single point. E. coli WT GFP vs humanized-ribosome RFP mutants, 24 h; active compounds read low; DMSO median 0, no signal -100. GFP signal change (wild-type ribosome), % (concentration not given with the values). actives 1.6% (n = 350,000). AID 720706, 2013;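 active means significant combined selectivity score with lowered wild-type GFP, culture density cut under 30%, mutant RFP and density less affected; inactive means any of these conditions unmet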
Cneo AK release: Cryptococcus neoformans cell lysis inducers, primary screen, AK release luminescence, single concentration; AID 651654, 2012; lysis activity, % at 15 µM; C. neoformans lysis, adenylate kinase release luminescence, 4 h; normalised: neutral wells 0, clomiphene wells 100; actives 0.2% (n = 360,000);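 active means mean lysis activity across replicates of at least 80%, whatever share of replicates individually reach that level; inactive means mean lysis activity below 80%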
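Material – log-phase Cryptococcus neoformans yeast cells · Input – 5 × 10^6 yeast cells/mL · Medium – fresh YPD growth medium · Doses – single compound concentration per well · Timing – static 4 h at 37 °C with compound, 1 h detection · Detection – adenylate kinase release luminescence · Read-out – signal increase indicating cell lysis · Control set – Clomiphene as positive lysis control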
PfHsp90 yeast 2: growth inhibition of PfHsp90-expressing yeast, primary screen, antimalarial PfHsp90 inhibitor project, S. cerevisiae, BacTiter-Glo luminescence, single point, set 2; BacTiter-Glo ATP, 48 h; yeast lacking PDR1 and PDR3 efflux regulators; inhibition, % at 9.4 µM; actives 0.32% (n = 310,000); AID 504621, 2011;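 active means every replicate shows inhibition above about 80%, whatever the replicate mean, limit read from the data; inconclusive means mean inhibition reaches the set limit but some replicate falls short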;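 further: 0% = DMSO neutral controls and 100% = 20 µM radicicol positive controls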
* = called active by the depositor; ? = inconclusive; . = not tested or not shown.

SMILES | AF4-AF9 inh | S100A4 MyoIIA | DENV2 CPE | rRNA inh HTS | Cneo AK release | PfHsp90 yeast 2
Cc1ccc2nc(NC(=O)CN3C(=O)C4CC=CCC4C3=O)sc2c1 (stereo not drawn) | -3.6 | -3.6 | -6.2 | -25.1* | . | 17.9
Cc1cccc(OCC(=O)NNC(=O)C2CCCCC2C(=O)O)c1 (stereo not drawn) | -8.3 | 0.8 | 22.3* | 14.1 | 1.9 | -2.3
O=C(NCC[C@H]1CC[C@@H](NC(=O)C2CCC2)[C@@H](CO)O1)c1ccc(F)cc1 | -2.6 | -4.8 | -1.9 | 0.3 | -2.9 | .
CCOC(=O)[C@H]1[C@H]2COc3ccc(Br)cc3[C@H]2N2C(=O)CNC(=O)[C@@]12C | 4.0 | 2.8 | 62.3* | -4.8 | 1.9 | 4.0
COc1ccc(NCC(O)COc2ccc(C(C)(C)C)cc2)cc1 (stereo not drawn) | 7.2 | 10.3 | -7.6 | -29.5 | . | -38.3
O=C1[C@H]2[C@@H](/C=C/c3ccccc3)N3C(=O)CN(CCO)C(=O)[C@@]3(Cc3ccccc3)[C@H]2C(=O)N1c1ccccc1 | -1.1 | 20.4 | 56.5* | -1.4 | -3.9 | 11.4
C[C@@H]1CN([C@@H](C)CO)C(=O)c2cc(NC(=O)c3ccccc3)ccc2O[C@@H](C)CCCCO[C@@H]1CN(C)C(=O)CCC(F)(F)F | -9.6 | -6.4 | 28.6* | 0.6 | -2.8 | .
COCC(=O)N1CCCCN2[C@H](CO)[C@@H](c3ccc(C#Cc4ccc(OC)cc4)cc3)[C@@H]2C1 | -5.6 | -7.3 | 0.1 | -0.5 | -2.4 | .
CCOC(=O)c1csc(NC(=O)c2cc(=O)c3ccccc3o2)n1 | -3.0 | 4.0 | 6.4 | -25.9* | . | -5.6
Cc1ccc(C(=O)CSc2nnc(COc3cccc4cccnc34)o2)cc1 | 5.3 | 8.5 | . | -31.6* | -4.7 | -0.1
COc1ccc(CONc2ncnc3nonc23)cc1[N+](=O)[O-] | 1.7 | 0.5 | -3.0 | -25.4* | . | -22.3
CCS(=O)(=O)Nc1ccc2c(c1)C(=O)N(C)C[C@@H](OC)[C@@H](C)CN(C(C)=O)[C@H](C)CO2 | 1.7 | 98.1* | -5.5 | 1.0 | 6.9 | .
CC(C)NC(=O)Nc1ccc2c(c1)C(=O)N([C@@H](C)CO)C[C@@H](C)[C@@H](CN(C)Cc1ccc(C(F)(F)F)cc1)OCCCC[C@@H](C)O2 | 1.2 | 4.0 | 55.7* | -0.3 | 6.7 | .
C[C@H](CO)N1C[C@H](C)[C@H](CN(C)CC2CCCCC2)Oc2ccc(NC(=O)c3ccncc3)cc2C1=O | -2.1 | -9.0 | -5.5 | -0.4 | 0.6 | .
COc1ccc(S(=O)(=O)N(C)C[C@H]2OCCCC[C@H](C)Oc3ccc(NS(=O)(=O)c4cccs4)cc3C(=O)N([C@H](C)CO)C[C@H]2C)cc1 | 4.4 | 1.3 | 63.1* | -0.4 | 2.5 | .
C[C@@H](NC(=O)C[C@H]1CC[C@@H](NC(=O)c2cccnc2)[C@H](CO)O1)c1ccccc1 | -1.4 | 24.7 | 5.7 | -1.4 | 1.1 | .
CSc1ccc(C(=O)NCC2CCN(C(=O)C(=O)c3cc4ccccc4o3)CC2)cc1 | 0.3 | 1.0 | 5.1 | -13.7* | . | .
C[C@@H]1CN([C@@H](C)CO)C(=O)c2cc(NC(=O)Cc3ccccc3)ccc2O[C@@H](C)CCCCO[C@H]1CN(C)C(=O)c1ccncc1 | 0.9 | -36.7 | -10.5 | 1.0 | -0.7 | .
C[C@H](CO)N1C[C@H](C)[C@@H](CN(C)S(=O)(=O)c2ccc(F)cc2)Oc2c(NC(=O)C3CC3)cccc2C1=O | -1.3 | 23.8 | 10.4 | -0.1 | 16.1 | .
O=C(Nc1ccc(O)cc1)c1ccc2c(c1)C(=O)N(Cc1cccnc1)C2=O | -0.3 | 3.4 | 22.4* | 8.4 | -0.7 | 3.7
CCC(=O)Nc1ccc2c(c1)OC[C@H](C)N(C(C)=O)C[C@@H](C)[C@@H](OC)CN(C)C2=O | -0.5 | -2.7 | -5.8 | 2.2 | 1.6 | .
CCOc1ccc(NCc2cc3c(C(C)(C)C)nn(-c4ccccc4)c3[nH]c2=O)cc1 | 10.7 | -9.5 | -5.8 | 0.6 | -0.5 | 103.2*
Cc1cccc(C)c1NC(=O)C(C1CC1)n1c(-c2ccc(=O)[nH]c2)nc2ccccc21 (stereo not drawn) | -0.3 | -1.9 | 8.1 | 2.7 | . | .
CC(C)(O)C#Cc1ccc([C@@H]2[C@H]3CN(Cc4ccccc4F)CCCCN3[C@H]2CO)cc1 | . | . | . | 6.9 | -4.6 | .
COc1cc(OC)c(NC(=O)Nc2ccc(OC)c(OC)c2)cc1Cl | . | . | . | . | -0.2 | -21.4
SMILES | AF4-AF9 inh | S100A4 MyoIIA | DENV2 CPE | rRNA inh HTS | Cneo AK release | PfHsp90 yeast 2
CCCNC(=O)[C@@H]1[C@@H](CO)[C@@H]2Cn3c(ccc(-c4cccc(OC)c4)c3=O)[C@@H]2N1C | -4.6 | 1.3 | -7.2 | 0.0 | . | .
CC(C)(C)[S@@](=O)N1Cc2cc(C(=O)N3CCCCC3)nc(-c3cccc(-c4ccc(C#N)cc4)c3)c2[C@H]1CCO | -4.6 | -34.2 | ? | 0.0 | 54.0 | .
C[C@H](CO)N1C[C@H](C)[C@H](CN(C)Cc2ccc(C(=O)Nc3ccccc3N)cc2)Oc2c(NS(=O)(=O)c3ccccc3)cccc2C1=O | -1.1 | 0.8 | -7.0 | 0.2 | . | .
CN1C(C(=O)c2ccccc2)=C(N)c2ccccc2S1(=O)=O | 0.6 | -4.2 | 4.3 | -22.6* | -2.5 | -1.4
O=C(N/N=C/c1cccc(O)c1)NC1CCCCC1 | 2.3 | 0.9 | 3.1 | -25.4* | . | -1.4
Nc1[nH]c(C(=O)c2ccccc2)c(-c2ccccc2[N+](=O)[O-])c1C(=O)NCCc1c[nH]c2ccccc12 | -4.0 | -2.7 | -7.0 | -38.5* | . | .
Cc1ccccc1-c1cnn(-c2cccc([N+](=O)[O-])c2)c1N | 8.2 | -4.3 | 3.3 | -46.0* | -6.0 | -13.7
CO[C@H]1CN(C)C(=O)c2ccc(NS(=O)(=O)c3cccc(F)c3)cc2OC[C@H](C)NC[C@@H]1C | -3.3 | -10.4 | 3.8 | 3.4 | . | .
Cc1ccc(S(=O)(=O)N2CC[C@@H]3[C@H]2c2cc(-c4cccc(C#N)c4)ccc2N(C)[C@H]3CO)cc1 | 11.5 | -10.9 | 1.5 | 0.1 | -3.9 | .
C[C@@H]1CN([C@@H](C)CO)C(=O)Cc2cc(NC(=O)CCN3CCOCC3)ccc2O[C@H]1CN(C)C(=O)Nc1ccc(F)cc1 | 2.7 | 2.6 | -5.4 | 7.2 | 3.1 | .
N#Cc1ccc(-c2ccc([C@H]3[C@H]4CN(C(=O)Nc5ccc(F)cc5)CCCCN4[C@H]3CO)cc2)cc1 | -10.8 | 2.2 | 23.8* | 3.9 | 2.1 | .
COc1ccc(-c2c(C(=O)c3ccccc3)[nH]c(N)c2C(=O)NCCc2c[nH]c3ccccc23)cc1 | . | -2.1 | 31.2* | . | . | .
C[C@H]1CN([C@@H](C)CO)C(=O)c2cc(-c3ccc(C#N)cc3)cnc2O[C@H]1CN(C)C(=O)Nc1ccc(F)cc1 | -1.7 | 3.4 | 6.8 | -9.8 | -1.0 | .
O=C(NC1CCC1)[C@H]1[C@H](CO)[C@H]2Cn3c(ccc(-c4ccccc4)c3=O)[C@H]2N1Cc1ccccn1 | -2.4 | 2.7 | -3.1 | -0.3 | -3.3 | .
Cc1cc(C)c(C#N)c(SCS(=O)Cc2ccc(Cl)cc2)n1 (stereo not drawn) | 3.9 | -11.2 | -2.7 | -44.4* | -1.0 | -41.9
CC(C)[C@H](NC(=O)OC(C)(C)C)C(=O)NCC1CCC(C(=O)N[C@@H](Cc2ccccc2)C(=O)O)CC1 (stereo partly drawn) | -3.3 | 1.8 | 40.0* | 7.2 | -2.4 | -6.5
